Bioassay records: PubChem BioAssay, SRMLSC
HCT116 bCat-KO – primary screen for growth suppressors in beta-catenin knockout HCT116 cells (colon tumor, human) | viability, % at 10 µM | AID 818, 2007 | 140,000 tested, 1.5% active | HCT116 beta-catenin knockout viability, CellTiter-Glo, 60 h; hits give low values;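 active means viability at or under a set limit, the compound median less 4 SD, cut at about 6% in these data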;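 further: 0% = Hyamine 1622 control at 20 µM and 100% = untreated cell control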
PTEN del growth – growth suppression of PTEN-null HCT116, primary screen, cell-based, CellTiter-Glo | HCT116 PTEN-null viability, 60 h; hits give low values | viability, % at 10 µM | 140,000 tested, 1.2% active;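 active means viability at or below a set limit, 4 SD under the median of all tested compounds, cut at about 3.7% in these data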;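 further: PTEN knockout HCT116 line with beta catenin targeted HCT116 as companion control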
HUVEC prolif 384 – inhibitors of HUVEC proliferation, primary screen, cell-based, 384-well. viability, % at 10 µM (by protocol). 86,000 tested, 1.1% active. CellTiter-Glo luminescence, 72 h; hits give low values;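 active means viability at or below 30%; inactive means viability above 30%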;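 further: 100% = median luminescence of DMSO-only cell control wells on each plate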
Lung fibro prol – antiproliferative effect on LL 47 fibroblasts – human, LL 47 cells, CellTiter-Glo luminescence, primary screen | LL 47 human lung fibroblast viability, ATP luminescence; hits give low values | viability, % at 10 µM | 85,000 tested, 1.1% active | AID 719, 2007;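 active means viability at or below 50% in the single dose screen; inactive means viability above 50%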;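 further: compound exposure lasted 72 h before the ATP readout; 100% = median luminescence of untreated cell-only wells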
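Material: human lung fibroblast line LL 47, low passage; Evaluation: viability percentage against median untreated-cell control; Buffer or medium: 15% FBS in IMEM; Incubation: 72 h compound exposure at 37 °C after overnight plating; Dosing: 0.1% DMSO in all compound wells; Measured by: CellTiter-Glo luminescence.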
H69AR growth 86K – proliferation blockers of H69AR lung cancer cells, primary screen, cell-based, human, 86K library. H69AR lung tumor viability, ATP luminescence, 72 h; hits give low values. viability, % at 10 µM. AID 598, 2007. 85,000 tested, 6% active;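 active means viability at or below 40%; inactive means viability above 40%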;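 further: multidrug resistant small cell line overexpressing MRP-1 efflux transporter; 100% = mean luminescence of untreated control wells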
Starred values were filed as active, the others as inactive; . = not tested or not shown. The entries come from a sample that favours hits as a whole.

SMILES | HCT116 bCat-KO | PTEN del growth | HUVEC prolif 384 | Lung fibro prol | H69AR growth 86K
CC(NC(=O)CCl)c1ccc(Cl)c(Cl)c1 (stereo not drawn) | 2.9* | 3.8* | . | . | .
CCCC/C(C)=N\NC(=O)CNS(=O)(=O)c1ccc([N+](=O)[O-])cc1 | 0.5* | 0.4* | . | . | .
O=C(N1CCOCC1)N1CCCN(C(=O)N2CCOCC2)CC1 | 104 | 103 | 92 | 100 | 36*
COc1ccc(-c2nc(-c3ccccc3)c(-c3cc([N+](=O)[O-])ccc3C)[nH]2)cc1O | 68 | 72 | 61 | 97 | 55
O=C(CCNc1ccc(F)cc1)c1ccco1 | 64 | 52 | 75 | 91 | 1.1*
OC(CNCCc1ccc(C(F)(F)F)cc1)COc1ccc2ccccc2c1 (stereo not drawn) | 9 | 23 | . | . | .
CCOc1ccccc1Nc1nc(-c2sc(NC(=O)c3ccc([N+](=O)[O-])cc3)nc2C)cs1 | 0.8* | 1.5* | . | . | .
Cc1ccc(-n2c(C)cc(/C=N/NC(=O)c3ccc(CN4CCOCC4)cc3)c2C)cc1 | 67 | 55 | . | . | .
Cc1ccc(/C(O)=C/C(=O)C(=O)NNC(=O)C(O)(c2ccccc2)c2ccccc2)cc1 | 92 | 102 | 78 | 112 | 11*
CCOC(=O)c1sc2nc(C)cc(C)c2c1N | 67 | 85 | 99 | 102 | 102
Cc1ccc(Cl)cc1N1CCN(C(=O)Cc2c(C(=O)O)[nH]c3ccccc23)CC1 | 94 | 95 | 75 | 102 | 76
COc1ccccc1NC(=O)Cn1nc(-c2ccc(Cl)cc2)c2ccccc2c1=O | 9 | 14 | 89 | 105 | 35*
COc1ccc(N(CC(=O)Nc2cc(C)ccc2OC)S(=O)(=O)c2c(C)noc2C)cc1 | 31 | 34 | 59 | 82 | 13*
CCCOc1ccc(C(C)=O)cc1CSc1nc(O)cc(=O)[nH]1 | 92 | 95 | 84 | 104 | 86
Cc1ccc(CN2CCN(/N=C/c3cccs3)CC2)cc1 | 93 | 106 | . | . | .
COc1cc(CNCc2ccccn2)ccc1OCC(N)=O | 110 | 102 | . | . | .
COc1ccc(N=c2oc3c(OC)cccc3cc2C(=O)NCc2ccco2)c(OC)c1 | 1.8* | 4 | 63 | 77 | 100
Cc1cc(NCCCN2CCOCC2)n2ncc(-c3ccccc3)c2n1 | 87 | 87 | 83 | 86 | 26*
COc1cccc(C2C=C(c3ccc(Br)s3)Nc3ncnn32)c1OC (stereo not drawn) | 81 | 93 | 110 | 93 | 43
Cc1ccc(C)c2[nH]c(=O)c(CN(Cc3ccco3)S(=O)(=O)c3ccc4c(c3)OCCO4)cc12 | 33 | 29 | 64 | 95 | 81
COc1ccccc1CC(=O)Nc1ccc(O)cc1C(=O)O | 95 | 105 | 111 | 97 | 92
CCOc1ccc(S(=O)(=O)N2CCc3ccccc3C2)cc1 | 96 | 101 | 107 | 102 | 86
CCCc1nc2ccccc2n2cc3c(=O)n(C)c(=O)n(C)c3c12 | . | . | 86 | 94 | 92
CCc1c(C(=O)NNC(=S)NCCc2ccccc2)csc1C | 90 | 98 | . | . | .
CCOc1cc2[nH]c(=O)n(CCCCCC(=O)NCc3ccco3)c(=O)c2cc1OCC | 105 | 89 | 59 | 98 | 95
SMILES | HCT116 bCat-KO | PTEN del growth | HUVEC prolif 384 | Lung fibro prol | H69AR growth 86K
CCOC(=O)c1cnc(SCC(=O)Nc2cc(OC)cc(OC)c2)nc1N | 80 | 85 | 88 | 89 | 81
Cc1cccc(/C=N\NC(=O)c2sccc2-n2cccc2)c1 | 89 | 82 | . | . | .
CCC1CCCCN1C(=S)Nc1ccc(OC(F)F)cc1 (stereo not drawn) | 93 | 91 | . | . | .
CC(C(=O)OCC(=O)Nc1ccc(S(=O)(=O)N2CCCCC2)cc1)N1C(=O)c2ccccc2C1=O (stereo not drawn) | 90 | 104 | . | . | .
COc1ccc(/C=N/OCC(=O)N(Cc2ccc(OC)cc2)c2ccccc2C(=O)O)cc1 | 90 | 96 | . | . | .
Cc1cccc(OCC(=O)NNC(=O)C2CCCCC2C(=O)O)c1 (stereo not drawn) | 102 | 101 | . | . | .
O=C(C#Cc1cccc([N+](=O)[O-])c1)c1ccccc1 | 8 | 3.7* | 61 | 48* | 2.6*
c1cncc(-c2nc(NCC3COc4ccccc4O3)c3ccccc3n2)c1 (stereo not drawn) | 39 | 26 | 57 | 87 | 16*
COC(=O)c1ccc(NC(=O)c2ccccc2N(C)S(=O)(=O)c2ccccc2)cc1 | 89 | 94 | . | . | .
CCOc1ccc(OCCOCCNCCOC)cc1 | 93 | 98 | . | . | .
Cn1c(SCc2cc(=O)n3cc(Br)ccc3n2)nnc1C1COc2ccccc2O1 (stereo not drawn) | 81 | 90 | 95 | 98 | 106
CCN1C(=O)/C(=C\c2cn(CCC#N)nc2-c2ccc(F)cc2)SC1=S | 79 | 67 | . | . | .
COC(=O)c1ccc(C(=O)Nc2ccc(N)cc2N)cc1 | 91 | 96 | 98 | 101 | 1.9*
O=C(NC1CCCCC1)N1CCC(c2nc(-c3ccc(S(=O)(=O)N4CCCC4)cc3)no2)CC1 | 62 | 50 | 73 | 83 | 30*
CC1(C)Cc2c(c(-c3ccco3)nc3sc4c(NCCN5CCOCC5)ncnc4c23)CO1 | 1.6* | 1.4* | . | . | .
COc1ccc(NC(=O)Cn2nnc(-c3ccccc3NC(=O)c3ccco3)n2)cc1 | 15 | 12 | 21* | 48* | 4.3*
CCOC(=O)C1=C(Cn2cnc3ccccc32)NC(=O)NC1c1cc(C)ccc1C (stereo not drawn) | 53 | 40 | 96 | 95 | 16*
Cc1cc(C)n(-c2nnc(C)n2/N=C/c2ccccc2O)n1 | 97 | 94 | 99 | 109 | 88
CCOc1ccc(N(CCC#N)S(=O)(=O)c2ccc(OC)cc2)cc1 | 62 | 56 | 80 | 85 | 21*
CCc1ccc(NC(=O)CSc2nc3n[nH]c(C)c3c(=N)n2-c2cccc(OC)c2)cc1 | 21 | 30 | 64 | 60 | 10*
COCCCn1[nH]c2c3c(ccc2c1=O)C(=O)c1ccccc1C3=O | 28 | 28 | 6.8* | 87 | 86
COc1ccc(-c2cc(-c3ccc(OC)cc3)c(C#N)c(SC)n2)cc1 | 64 | 64 | 73 | 100 | 64
CC(C)(C)n1[nH]c2c3c(ccc2c1=O)C(=O)c1ccccc1C3=O | 7 | 8 | 3.3* | 59 | 60
Cc1c(-c2nc(N)nc(Nc3ccccc3)n2)oc2ccccc12 | 58 | 49 | 62 | 97 | 14*
Cc1ccc(NC(=O)c2cc(NC(=O)c3ccco3)ccc2N2CCOCC2)cc1 | 71 | 61 | 89 | 107 | 42
SMILES | HCT116 bCat-KO | PTEN del growth | HUVEC prolif 384 | Lung fibro prol | H69AR growth 86K
CCCCOc1ccccc1NC(=O)C=C(C)C | 102 | 95 | 100 | 95 | 98
Cn1cccc1/C=N/NC(=O)c1cccc(OC(F)(F)C(F)F)c1 | 95 | 83 | . | . | .
c1ccc2c(N3CCCCC3)nc(N3CCCCC3)nc2c1 | 58 | 51 | 77 | 95 | 54
COc1ccc(-n2nc(C(=O)NCc3ccco3)c3c4ccccc4n(C)c3c2=O)cc1Cl | 67 | 60 | 63 | 34* | 25*
CCCCN1C(=O)CN(CCc2ccccc2)C(=O)C1c1ccc(OC)cc1 (stereo not drawn) | 92 | 87 | 104 | 92 | 38*
CCOC(=O)N1CCC(NC(=O)CNS(=O)(=O)c2ccc(Br)s2)CC1 | 86 | 81 | 74 | 90 | 23*
COc1cc(CCN2C(=O)c3cccc4cccc(c34)C2=O)c(S(=O)(=O)N2CCC(C)CC2)cc1OC | 85 | 83 | . | . | .
